Screening results deposited in PubChem by several laboratories.
KCC2 mod = KCC2 (human) Cl- transport modulation; Q9H2X9; KCC2 cells, thallium flux FluoZin-2 fluorescence; B-score of Tl+ flux slope (higher = more flux/activation; lower = inhibition) at 10 µM; hit rate 2.2% among 190,000; AID 1456;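 active = thallium flux slope and its plate-corrected score both differing from the plate sample mean at a set confidence after two filtering rounds, in either direction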;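 note: slope of fluorescence scaled to starting intensity during 10 to 20 s after thallium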
KCNK9 block = inhibitors of human KCNK9 two-pore domain potassium channel. hit rate 1.2% among 310,000. B-score at 10 µM. HEK293 KCNK9, FluxOR thallium flux fluorescence; stronger effect = lower value;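 active = ratio B-score over 3 SD below the library mean, with starting fluorescence within 5 SD of its mean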;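 note: negative B-score means less thallium flux so channel inhibition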
KCNQ1 pot = human KCNQ1 channel potentiation or activation; P51787; CHO-K1 KCNQ1, thallium flux FluxOR fluorescence; stronger effect = higher value; B-score at 10 µM; hit rate 0.35% among 310,000; AID 2648;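 active = fluorescence ratio B-score, a plate-corrected score, at least three library SD, with initial intensity B-score within 5 SD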
Target sequence (P51787 whole entry, looked up): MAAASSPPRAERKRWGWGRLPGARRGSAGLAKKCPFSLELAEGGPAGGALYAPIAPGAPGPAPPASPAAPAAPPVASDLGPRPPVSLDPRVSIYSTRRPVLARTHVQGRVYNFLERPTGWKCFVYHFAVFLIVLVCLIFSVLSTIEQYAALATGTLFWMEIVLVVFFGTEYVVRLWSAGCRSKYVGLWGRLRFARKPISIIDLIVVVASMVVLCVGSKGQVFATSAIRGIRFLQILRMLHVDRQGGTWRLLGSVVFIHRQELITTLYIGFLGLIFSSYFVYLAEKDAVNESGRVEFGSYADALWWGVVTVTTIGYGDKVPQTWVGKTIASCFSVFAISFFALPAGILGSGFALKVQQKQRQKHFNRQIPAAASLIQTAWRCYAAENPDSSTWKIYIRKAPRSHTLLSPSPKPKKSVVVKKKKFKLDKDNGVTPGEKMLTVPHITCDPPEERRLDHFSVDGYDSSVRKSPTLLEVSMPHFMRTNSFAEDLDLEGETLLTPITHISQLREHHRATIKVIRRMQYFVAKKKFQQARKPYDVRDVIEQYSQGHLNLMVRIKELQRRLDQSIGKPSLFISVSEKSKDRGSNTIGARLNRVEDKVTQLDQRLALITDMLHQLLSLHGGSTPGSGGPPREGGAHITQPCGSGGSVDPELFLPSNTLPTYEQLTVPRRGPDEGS
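assay system = CHO-K1 cells stably expressing KCNQ1 | medium = assay buffer, equal DMSO in all wells | timing = 37 °C overnight plating, 90-min dark dye load, 20-min compound pretreatment | measured by = kinetic FluxOR thallium fluorescence, 10-s 1-Hz baseline, 110-s post-stimulus read | measure = fluorescence change relative to baseline, converted to B score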
hERG protect = hERG (human) protection from proarrhythmic block; AID 1511; hit rate 0.51% among 310,000; CHO-hERG, FluxOR thallium flux, dofetilide IC70 present; activation (rescue from dofetilide block), less the hit threshold, % at 10 µM;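 active = activation above the mean of controls blocked by dofetilide plus 5 SD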;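 note: thallium influx through hERG after potassium depolarization seen as dye fluorescence rise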
KCNK3 block = human KCNK3 channel inhibition, primary screen | B-score at 10 µM | CHO-KCNK3 thallium flux, FluxOR fluorescence; stronger effect = lower value | AID 602410 | hit rate 0.84% among 340,000 | O14649;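 active = B-score under library mean minus 4 SD, starting fluorescence ratio at most library mean plus 5 SD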;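 note: more negative B-score means stronger inhibition of thallium flux through KCNK3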
KCNQ1 inh = blocks the human KCNQ1 potassium channel; hit rate 1.3% among 310,000; CHO-K1 KCNQ1, FluxOR thallium flux fluorescence; stronger effect = higher value; P51787; B-score at 10 µM;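 active = compounds whose thallium flux B-score, printed positive for inhibition, exceeds three library SD while starting fluorescence stays within three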;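 note: channel opened by potassium depolarization with thallium stimulus after 20 min compound exposure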
KCNK9 inh conf = human KCNK9 inhibitor confirmation; shares compounds with KCNK9 block; inhibition, % at 10 µM; hit rate 43% among 4,900; HEK293 KCNK9 cells, FluxOR thallium flux fluorescence;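 active = thallium signal inhibited by more than 5 SD of the compound-free buffer control wells, on both duplicate plates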;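 note: 0% = assay buffer control wells without compound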
Kir21 sel = mouse Kir2.1 off-target activity of KCNK9 modulators | shares compounds with KCNK9 block | Kir2.1 cells, FluxOR thallium flux fluorescence | inhibition, % at 10 µM | hit rate 4% among 4,900;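 active = thallium signal drop more than 5 SD beyond the mean of the no-compound control wells, seen in both duplicate plates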;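 note: signal is fluorescence rise after thallium addition divided by baseline fluorescence; plate controls were assay buffer only for no effect and full block by chlorpromazine control for full effect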
KCNK9 uninduced = second counter-screen for KCNK9 modulators: effect in non-induced cells | shares compounds with KCNK9 block | inhibition, % at 10 µM | hit rate 40% among 4,900 | AID 492997 | non-induced KCNK9-HEK293, FluxOR thallium flux;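 active = thallium signal drop beyond 5 SD of the untreated control mean, on both duplicate plates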;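 note: plate controls were buffer only IC0 wells for no effect and SID17386958 at its maximal inhibitory level for full effect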
Starred values were filed as active, the others as inactive; i = inactive; . = not tested or not shown. Sampled rows, rich in hits. Any-hit rate of the full collection: about 4.1%.

SMILES | KCC2 mod | KCNK9 block | KCNQ1 pot | hERG protect | KCNK3 block | KCNQ1 inh | KCNK9 inh conf | Kir21 sel | KCNK9 uninduced
CC(Oc1ccc(Br)cc1)c1nc2c3ccccc3nc(=S)n2[nH]1 (stereo not drawn) | 26* | i | 10* | 0 | i | i | i | i | i
COc1cc(-c2c(-c3ccc4c(c3)OCO4)noc2-c2ccsc2)ccc1F | . | -11* | i | -21 | i | i | 56%* | i | 36%*
C/C(N)=C(/C#N)C(=O)CSc1nc2cc(Cl)ccc2c(=O)n1Cc1ccco1 | . | i | i | -14 | i | i | . | . | .
O=C(COC(=O)/C=C/c1ccccc1)NCCc1ccc(F)cc1 | . | . | . | . | i | . | . | . | .
Cc1ccc(NC(=O)CN2C(=O)NC(C)(CC(C)C)C2=O)c(Br)c1 (stereo not drawn) | . | . | . | . | i | . | . | . | .
FC(F)(F)c1cccc(NC(=S)NNC(=S)Nc2cccc(C(F)(F)F)c2)c1 | -1.4 | i | i | -2 | . | i | . | . | .
Cc1n[nH]c(=S)n(/N=C/c2ccccn2)c1=O | . | i | i | -2 | i | i | . | . | .
Oc1cccc(C(Nc2nccs2)c2ccc3cccnc3c2O)c1 (stereo not drawn) | -2.9 | i | i | -17 | i | i | i | i | i
COc1ccccc1CCNC(=O)c1cccc(NC(=O)CC2SC(N3CCCCC3)=NC2=O)c1 (stereo not drawn) | . | . | . | . | i | . | . | . | .
COc1cccc(OCc2cc(C(=O)N3CCN(C)C(c4ccccc4)C3)no2)c1 (stereo not drawn) | . | i | i | -12 | i | i | i | i | i
CCC(OCC(O)CN1CCN(CCN2C(=O)c3cccc4cccc(c34)C2=O)CC1)c1ccccc1 (stereo not drawn) | 0.047 | i | i | -18 | i | i | i | i | i
CCCCCCCOC1(c2ccccc2)OC(=O)c2ccccc21 (stereo not drawn) | -0.14 | -16* | i | -16 | i | i | 70%* | i | 48%*
COc1ccc(CN2CCN(S(=O)(=O)c3ccc(C)cc3)CC2)cc1Br | 0.86 | i | i | -12 | i | i | i | i | i
CCOC(=O)C1CCN(Cc2cn(C)nc2-c2ccc(Oc3ccccc3)cc2)CC1 | . | i | i | -15 | i | i | i | i | i
Cc1sc(NC(=O)c2ccco2)c(C(c2cccnc2)N2CCC(C)CC2)c1C (stereo not drawn) | . | -14* | i | -9 | i | 9* | 66%* | i | 42%*
CSCC[C@H](N)C(=O)N1CCC(C(=O)N[C@H](C(=O)NCc2ccccc2F)C(C)C)CC1 | . | i | i | -7 | i | i | . | . | .
O=C(c1cccs1)N1CCCC(N2CCN(c3cccc(C(F)(F)F)c3)CC2)C1 (stereo not drawn) | . | i | i | -17 | i | i | i | i | i
Cc1nc(-c2coc3c(CN(C)C)c(O)ccc3c2=O)cs1 | . | -8.2* | i | -10 | i | i | i | i | i
COc1ccc(-c2ccc(SCC(=O)c3ccccc3)nn2)cc1OC | -0.97 | -11* | i | -17 | i | i | 60%* | i | i
O=c1c(Cc2ccc(Cl)cc2)c(O)ccn1Cc1cccc(Cl)c1 | 0.32 | i | i | -10 | i | i | i | i | i
CCOC(=O)c1cc(C#N)c(SC)nc1-c1ccccc1 | . | i | i | -6 | i | i | . | . | .
CN(C)CCNC=C(C(=O)Nc1ccc(Cl)cc1Cl)C(=O)Nc1ccc(Cl)cc1Cl | . | i | i | -3 | i | i | . | . | .
Cc1ccc(C(=O)OCC(=O)N2CCC(C)CC2)cc1S(=O)(=O)N1CCCCC1 | . | i | i | -9 | i | i | i | i | i
Cc1nc(NCCc2ccccc2)c2nnn(Cc3ccccc3Cl)c2n1 | . | i | i | -4 | i | i | . | . | .
CC(C)CNc1ncnc2[nH]ncc12 | . | . | . | . | i | . | . | . | .
SMILES | KCC2 mod | KCNK9 block | KCNQ1 pot | hERG protect | KCNK3 block | KCNQ1 inh | KCNK9 inh conf | Kir21 sel | KCNK9 uninduced
COC(=O)c1ccc(NC(=O)CC2C(=O)N(c3ccc(C)cc3)C(=O)N2CC(C)C)cc1 (stereo not drawn) | . | i | i | -15 | i | i | . | . | .
Cc1ccc(OCC(O)Cn2c3ccccc3c3ccccc32)cc1 (stereo not drawn) | . | i | i | -5 | i | i | . | . | .
Cc1ccc2c(c1)CCCN2C(=O)CSc1ccccc1 | . | i | i | -11 | i | i | i | i | i
Cc1cccc(C(=O)Nc2ccc(NC(=O)c3ccccc3)cc2)c1 | . | -11* | i | -2 | i | i | 54%* | i | i
O=C(Nc1ccccn1)c1cc2cc([N+](=O)[O-])ccc2s1 | -0.37 | i | i | 2 | i | i | . | . | .
CN(c1ccc(C(=O)NCCSCc2ccccc2)cc1)S(=O)(=O)c1ccccc1 | -0.16 | i | i | -5 | i | i | i | i | i
CCOC(=O)c1c(C)oc2ccc(NS(=O)(=O)c3ccc4c5c(cccc35)C(=O)N4)cc12 | 0.031 | -10* | i | -11 | i | i | 36%* | i | i
COc1ccc(CCNC(=O)c2c([S-])n(-c3ccc(C)cc3)c3cccc[n+]23)cc1 | -0.45 | i | i | -24 | i | i | i | i | i
O=C(O)c1cccc(CN2C(=O)S/C(=C/c3cccc([N+](=O)[O-])c3)C2=O)c1 | -1.4 | i | i | -16 | i | i | i | i | i
O=C(NCCS(=O)(=O)N1CCN(c2ccccc2F)CC1)c1cccc(Br)c1 | . | i | i | -4 | i | i | . | . | .
COc1ccc(C(=O)NC(C)c2nnc(SCC(=O)Nc3nc(C)cs3)n2C)cc1 (stereo not drawn) | 0.94 | i | i | -7 | i | i | . | . | .
Cc1cc(C)cc(NC(=O)CN2CCCN(S(=O)(=O)c3ccc(Br)s3)CC2)c1 | . | -16* | i | -19 | -10* | i | 70%* | i | 46%*
COc1ccc(C/C(C)=N/NC(=S)Nc2ccc(C(C)C)cc2)cc1 | 0.37 | i | i | -5 | i | i | . | . | .
O=C(O)C(Cc1ccccc1)N1C(=O)/C(=C/c2cccs2)SC1=S (stereo not drawn) | -1.4 | . | . | . | i | . | . | . | .
COc1cc([N+](=O)[O-])ccc1NC(=S)NNC(=O)c1ccc2c(c1)OCO2 | . | i | i | -11 | i | 10* | i | i | i
CCN(c1ccccc1)c1nc2ccsc2c(=O)s1 | 0.17 | i | i | -13 | i | i | i | i | i
CN(C(=O)COc1ccc(Cl)cc1Cl)c1nnc(C23CC4CC(CC(C4)C2)C3)s1 | 0.64 | i | i | -7 | i | i | i | i | i
